The source of these data is PubChem BioAssay.

The structures appear in SMILES notation. Calls of active or inactive are those of the source.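 How the source made its calls, unless noted: active means viability loss from added drug above about 55%, and viability with drug at most 40%, in both replicates (limit read from the data, passing the limit was not always enough); inconclusive means both conditions met in only one replicate; inactive means neither replicate meets both conditions.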

A short description of test [1]: Her2 expression decrease, cell viability multiplex – SKBR3 breast tumor cells, AlphaScreen, ATP viability, primary screen (AID 461;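 active means Her2 level under about 52% in both replicate screens, with viability over 70% of control, limit read from the data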;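 on Her2 level: lower value means less Her2 protein in the cells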;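 on viability: percent of carrier control wells set as 100% viability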). Conditions: SKBR3 Her2 protein level, 18-24 h, measured here: SKBR3 viability, ATP luminescence, at 10 µM. (In Alpha technology, singlet oxygen from a donor bead excites a nearby acceptor bead.)
Test [2] addresses Receptor tyrosine-protein kinase erbB-2 (Homo sapiens) (UniProt P04626). Described as above. The settings on record: 18-24 h, at 10 µM, stronger effect = lower value.
Test [3] is described as follows: reduced viability of SK-BR-3 breast cancer cells – cell-based, 24 h, human, pilot screen (AID 572;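 active means viability at or below 10% of carrier control in both of two separate runs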;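 further: compound exposure lasted between 18 and 24 h rather than exactly 24 h; 100% = carrier-treated control wells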). Conditions: SK-BR-3 viability, CellTiter-Glo luminescence, at 10 µM, stronger effect = lower value. In general terms: Cellular ATP, detected with luciferase, serves as a proxy for viable cell number.
Test [4] is described as follows: HUVEC growth inhibition – cell-based, human, primary screen (AID 575;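 active means viability at or below 30% in both replicate assays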;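 further: 100% = median of untreated cell wells with 0.1% DMSO on each plate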). The settings on record: HUVEC proliferation, CellTiter-Glo luminescence, 72 h; at 10 µM; stronger effect = lower value. The method in brief:
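Material: primary human umbilical vein endothelial cells / Schedule: 72 h exposure, 37 °C, 5% CO2, 30 min RT equilibration / Signal: ATP-based CellTiter-Glo luminescent read / Read-out basis: percent of median DMSO-control luminescence / Control set: 32 DMSO-only cell-control wells (high), 32 MePR drug-control wells (low) per plate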

A short description of test [5]: H69AR cell proliferation blockers – human, duplicate replicates, primary screen (AID 580;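 active means viability at or under a set limit in both replicates, limit being median viability minus 3 SD, cut at about 48% in these data, passing the limit was not always enough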;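 further: 100% = mean luminescence of untreated wells and 0% = no signal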). Conditions: H69AR lung tumor cells viability, ATP luminescence, 72 h; at 10 µM; stronger effect = lower value.
Test [6] is described as follows: MRP1 drug-resistance reversers in H69AR cells – cell-based, doxorubicin co-treatment, pilot screen (AID 601). Conditions: CellTiter-Glo, 72 h, at 10 µM; for differential viability (reversal): stronger effect = higher value.
Test [7] is described as follows: yeast transport mutant growth inhibition pilot in 384-well plates, post-Golgi transport modulator project (AID 636; in the data active means inhibition above about 31%). Conditions: absorbance 615 nm, about 18 h, stronger effect = higher value.
The nature of test [8]: growth suppression of yeast trafficking mutant, preliminary HTS, modulators of trafficking downstream of Golgi apparatus project, 1536-format plate, OD 615 nm (AID 637; in the data active means inhibition above about 30%). Conditions: yeast transport mutant growth, absorbance 615 nm, 18 h; stronger effect = higher value.
[9] abbreviates: H69AR cells + 2 uM doxorubicin, measured here: viability with 2 uM doxorubicin, stronger effect = lower value.
The mark [10] stands for this setting: H69AR cells, compound alone cytotoxicity.

Receptor tyrosine-protein kinase erbB-2 (Homo sapiens), sequence (P04626 whole entry, looked up): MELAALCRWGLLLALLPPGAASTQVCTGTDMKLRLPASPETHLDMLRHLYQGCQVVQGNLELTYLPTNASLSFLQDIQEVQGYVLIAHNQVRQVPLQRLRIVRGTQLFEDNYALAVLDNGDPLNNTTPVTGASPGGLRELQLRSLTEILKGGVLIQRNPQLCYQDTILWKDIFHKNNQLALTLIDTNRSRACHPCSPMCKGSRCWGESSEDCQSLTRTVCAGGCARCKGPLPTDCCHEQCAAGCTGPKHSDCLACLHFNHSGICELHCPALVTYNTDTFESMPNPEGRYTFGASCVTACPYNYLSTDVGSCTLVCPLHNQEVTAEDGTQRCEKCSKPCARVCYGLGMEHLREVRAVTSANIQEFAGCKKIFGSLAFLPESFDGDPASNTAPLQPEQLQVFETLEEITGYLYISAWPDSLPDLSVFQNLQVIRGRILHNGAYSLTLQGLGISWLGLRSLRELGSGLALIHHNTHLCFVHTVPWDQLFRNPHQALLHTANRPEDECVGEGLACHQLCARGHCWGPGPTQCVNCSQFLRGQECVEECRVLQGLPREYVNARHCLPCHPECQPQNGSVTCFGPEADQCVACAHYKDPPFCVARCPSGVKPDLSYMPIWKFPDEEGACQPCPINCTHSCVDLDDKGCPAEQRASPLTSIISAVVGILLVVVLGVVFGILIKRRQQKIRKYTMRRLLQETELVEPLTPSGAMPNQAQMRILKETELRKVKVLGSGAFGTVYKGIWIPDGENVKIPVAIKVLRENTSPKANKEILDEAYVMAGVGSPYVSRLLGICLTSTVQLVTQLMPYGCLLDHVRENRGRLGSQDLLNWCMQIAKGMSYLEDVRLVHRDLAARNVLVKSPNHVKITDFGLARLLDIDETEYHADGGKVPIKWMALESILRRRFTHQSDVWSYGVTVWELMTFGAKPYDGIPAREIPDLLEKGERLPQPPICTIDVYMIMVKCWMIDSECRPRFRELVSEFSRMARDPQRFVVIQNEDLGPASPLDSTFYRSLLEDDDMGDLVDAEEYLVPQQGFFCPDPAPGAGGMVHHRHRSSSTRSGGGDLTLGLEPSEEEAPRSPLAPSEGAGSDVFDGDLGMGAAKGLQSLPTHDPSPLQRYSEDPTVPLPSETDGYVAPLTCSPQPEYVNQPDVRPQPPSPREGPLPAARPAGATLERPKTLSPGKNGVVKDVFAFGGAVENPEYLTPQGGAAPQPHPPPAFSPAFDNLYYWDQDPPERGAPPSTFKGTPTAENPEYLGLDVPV

Take `COCCn1c(-c2ccc(OC)c(OC)c2)nc2ccccc21`: the viability in test [1] is 93%; in test [3] it was 93% (inactive); in test [4], 105% (inactive); in test [5], 95.8% (inactive); in test [6] (setting [9]), 91%; in test [6] (setting [10]) it was 95.8%. Moreover, the Her2 level in test [2] was 108% (inactive). Also, the differential viability (reversal) in test [6] (H69AR cells + 2 uM doxorubicin) was 4.81% (inactive). For the same compound, the inhibition in test [7] was -4.67% (inactive); in test [8], -5.81% (inactive).
Turning to `C=CCn1c(-c2ccccc2)c[nH]c1=S`, the viability was 91% in test [1]; 91% (inactive) in test [3]; 114% (inactive) in test [4]; 99.9% (inactive) in test [5]; 77.5% in test [6] (setting [9]); 99.9% in test [6] (setting [10]). In addition, the Her2 level in test [2] was 92.5% (inactive). In addition, in test [6] (H69AR cells + 2 uM doxorubicin), the differential viability (reversal) is 22.4% (inactive). Besides, the inhibition in test [7] is -5.84% (inactive); in test [8], 0.16% (inactive).
Turning to `COc1ccc(C2=NO[C@@H]3C(=O)N(c4cccc(C)c4C)C(=O)[C@H]23)cc1OC`, the viability was 104% in test [1]; 104% (inactive) in test [3]; 97.7% (inactive) in test [4]; 91.5% (inactive) in test [5]; 99.5% in test [6] (setting [9]); 91.5% in test [6] (setting [10]). In addition, in test [2], the Her2 level is 106% (inactive). For the same compound, in test [6] (H69AR cells + 2 uM doxorubicin), the differential viability (reversal) was -7.95% (inactive). The inhibition in test [7] was 4.29% (inactive); in test [8] it was -3.49% (inactive).
For the compound `c1ccc(CCc2nc(-c3cccnc3)no2)cc1`, the viability is 86.5% in test [1]; 86.5% (inactive) in test [3]; 108% (inactive) in test [4]; 92.9% (inactive) in test [5]; 91.8% in test [6] (setting [9]); 92.9% in test [6] (setting [10]). The Her2 level in test [2] is 73% (inactive). Besides, the differential viability (reversal) in test [6] (H69AR cells + 2 uM doxorubicin) is 1.11% (inactive). Besides, the inhibition in test [7] is -4.27% (inactive); in test [8], 1.31% (inactive).
As for `O=c1c2c(-c3ccccc3)csc2nc2n1CCC2`, the viability in test [1] is 81%; in test [3], 81% (inactive); in test [4], 77.2% (inactive); in test [5], 79.4% (inactive); in test [6] (setting [9]), 84.4%; in test [6] (setting [10]), 79.4%. For the same compound, the Her2 level in test [2] was 99% (inactive). For the same compound, the differential viability (reversal) in test [6] (H69AR cells + 2 uM doxorubicin) is -4.97% (inactive). Besides, the inhibition in test [7] is 2.84% (inactive); in test [8] it was 29.2% (inactive).
Turning to `O=C(Nc1nnc(COc2ccc(F)cc2)s1)c1cccs1`, the viability in test [1] was 107%; in test [3] it was 107% (inactive); in test [4], 60% (inactive); in test [5] it was 106% (inactive); in test [6] (setting [9]), 84.9%; in test [6] (setting [10]), 106%. Also, the Her2 level in test [2] is 88.5% (inactive). Besides, in test [6] (H69AR cells + 2 uM doxorubicin), the differential viability (reversal) is 21.3% (inactive). The inhibition was -6.93% (inactive) in test [7] and -0.48% (inactive) in test [8].
As for `CC(=O)c1cccc(NC(=O)c2ccc(NS(C)(=O)=O)cc2)c1`, the viability in test [1] was 118%; in test [3] it was 118% (inactive); in test [4], 97.7% (inactive); in test [5], 83.6% (inactive); in test [6] (setting [9]), 85%; in test [6] (setting [10]) it was 83.6%. For the same compound, in test [2], the Her2 level is 80.5% (inactive). Further, the differential viability (reversal) in test [6] (H69AR cells + 2 uM doxorubicin) was -1.39% (inactive). Also, the inhibition in test [7] was -3.95% (inactive); in test [8] it was 1.75% (inactive).
For the compound `Cc1nc(N)c(C#N)c(-c2cccnc2)c1C`, the viability in test [1] is 94%; in test [3], 94% (inactive); in test [4], 74.3% (inactive); in test [5] it was 102% (inactive); in test [6] (setting [9]) it was 115%; in test [6] (setting [10]), 102%. Besides, the Her2 level in test [2] was 83.5% (inactive). In test [6] (H69AR cells + 2 uM doxorubicin), the differential viability (reversal) is -13.1% (inactive). The inhibition in test [7] is -2.4% (inactive); in test [8] it was -2.86% (inactive).
With `COCCn1c(C23CC4CC(CC(C4)C2)C3)n[nH]c1=S`, the viability in test [1] is 90%; in test [3] it was 90% (inactive); in test [4], 79.5% (inactive); in test [5], 77.2% (inactive); in test [6] (setting [9]) it was 75.6%; in test [6] (setting [10]), 77.2%. Besides, in test [2], the Her2 level was 94.5% (inactive). For the same compound, the differential viability (reversal) in test [6] (H69AR cells + 2 uM doxorubicin) was 1.57% (inactive). Besides, the inhibition in test [7] was -2.34% (inactive); in test [8], 1.33% (inactive).
For the compound `Cc1[nH]c(=O)[nH]c(=O)c1S(=O)(=O)N1CCN(c2cccc(Cl)c2)CC1`, the viability in test [1] is 88%; in test [3] it was 88% (inactive); in test [4], 82.6% (inactive); in test [5], 93.2% (inactive); in test [6] (setting [9]), 91.6%; in test [6] (setting [10]) it was 93.2%. Further, in test [2], the Her2 level was 112% (inactive). Moreover, in test [6] (H69AR cells + 2 uM doxorubicin), the differential viability (reversal) was 1.64% (inactive). Besides, the results for the inhibition in test [7] and in test [8] were 3.95% (inactive) and -9.35% (inactive), respectively.
In the case of `CSc1nnc(-c2ccc(NC(=O)CCc3ccccc3)cc2)n1C`, the viability in test [1] is 91.5%; in test [3] it was 91.5% (inactive); in test [4] it was 111% (inactive); in test [5], 87% (inactive); in test [6] (setting [9]), 89.5%; in test [6] (setting [10]), 87%. Besides, in test [2], the Her2 level is 82.5% (inactive). Besides, the differential viability (reversal) in test [6] (H69AR cells + 2 uM doxorubicin) was -2.53% (inactive). Moreover, the inhibition in test [7] was -4.59% (inactive); in test [8], 3.11% (inactive).
In the case of `COc1ccc(OC)c(C2=NOC(C(=O)Nc3cccnc3)C2)c1` (stereo not given), the viability was 78.5% in test [1]; 78.5% (inactive) in test [3]; 102% (inactive) in test [4]; 88.9% (inactive) in test [5]; 83.2% in test [6] (setting [9]); 88.9% in test [6] (setting [10]). Besides, in test [2], the Her2 level is 82% (inactive). Further, the differential viability (reversal) in test [6] (H69AR cells + 2 uM doxorubicin) is 5.72% (inactive). Further, the inhibition was -1.97% (inactive) in test [7] and 1.09% (inactive) in test [8].
With `COc1cccc(N2C(=O)C(O)=C(C(C)=O)C2c2ccc(OC)c(OC)c2)c1` (stereo not given), the viability in test [1] was 94.5%; in test [3], 94.5% (inactive); in test [4] it was 109% (inactive); in test [5], 100% (inactive); in test [6] (setting [9]), 93%; in test [6] (setting [10]), 100%. The Her2 level in test [2] is 94% (inactive). In addition, the differential viability (reversal) in test [6] (H69AR cells + 2 uM doxorubicin) is 7.03% (inactive). Besides, the inhibition was 0.26% (inactive) in test [7] and 4.75% (inactive) in test [8].
As for `COc1ccc(/C(O)=C2/C(=O)C(=O)N(CCCN(C)C)C2c2ccco2)cc1Cl` (stereo not given), the viability in test [1] was 104%; in test [3], 104% (inactive); in test [4], 120% (inactive); in test [5], 95.8% (inactive); in test [6] (setting [9]), 88.6%; in test [6] (setting [10]), 95.8%. For the same compound, the Her2 level in test [2] was 98.5% (inactive). Further, the differential viability (reversal) in test [6] (H69AR cells + 2 uM doxorubicin) is 7.21% (inactive). The figures for the inhibition in test [7] and in test [8] were -6.62% (inactive) and -10.7% (inactive), respectively.

In general, viability refers to a read-out of living cells in per cent, often relative to untreated cells. One may read the inhibition as the drop in the measured response relative to a control, in per cent.
